Legend:
[1] = target: Butyrylcholinesterase (Rattus norvegicus, UniProt Q9JKC1); assay: Inhibition of rat serum BuChE by Ellman's method
[2] = target: T1, Amyloid-beta precursor protein (Homo sapiens, UniProt P05067); assay: Disaggregation of self-induced amyloid beta (1 to 42) (unknown origin) at 25 uM measured by Thioflavin T based fluorometric assay relative to control
[3] = target: T1, Amyloid-beta precursor protein; assay: Disaggregation of Cu2+ induced amyloid beta (1 to 42 residues) (unknown origin) aggregation at 25 uM by thioflavin-T fluorescence method relative to control
[4] = target: T2, Acetylcholinesterase (Rattus norvegicus, UniProt P37136); assay: Inhibition of rat cortex homogenate acetylcholinesterase by Ellman's method
T2 sequence (P37136 whole entry): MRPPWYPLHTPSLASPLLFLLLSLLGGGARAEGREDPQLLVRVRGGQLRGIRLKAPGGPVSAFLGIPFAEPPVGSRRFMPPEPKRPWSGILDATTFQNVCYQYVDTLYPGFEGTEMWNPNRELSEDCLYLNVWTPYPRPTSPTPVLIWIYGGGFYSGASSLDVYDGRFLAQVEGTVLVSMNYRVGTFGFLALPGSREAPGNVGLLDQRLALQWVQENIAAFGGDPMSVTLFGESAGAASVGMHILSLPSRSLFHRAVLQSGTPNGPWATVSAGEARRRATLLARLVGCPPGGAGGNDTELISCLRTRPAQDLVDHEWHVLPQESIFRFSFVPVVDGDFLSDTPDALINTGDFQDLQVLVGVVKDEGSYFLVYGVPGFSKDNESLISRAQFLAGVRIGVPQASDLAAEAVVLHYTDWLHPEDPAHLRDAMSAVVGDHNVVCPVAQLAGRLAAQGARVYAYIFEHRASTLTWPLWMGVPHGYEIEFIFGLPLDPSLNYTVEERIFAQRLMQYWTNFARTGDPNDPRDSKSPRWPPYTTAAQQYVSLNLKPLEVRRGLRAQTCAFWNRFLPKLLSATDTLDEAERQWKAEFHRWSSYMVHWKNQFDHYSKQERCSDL

[5] = species on record: Homo sapiens; assay: Selectivity index, ratio of IC50 for recombinant human MAO-A to IC50 for recombinant human MAO-B
Outline: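 Selectivity index taken as IC50(hMAO-A)/IC50(hMAO-B). IC50 values are mean ± SEM from three experiments.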

[6] = target: T3, Amine oxidase [flavin-containing] A (Homo sapiens, UniProt P21397); assay: Inhibition of human recombinant MAO-A by multimode plate reader assay
T3 sequence (P21397 whole entry): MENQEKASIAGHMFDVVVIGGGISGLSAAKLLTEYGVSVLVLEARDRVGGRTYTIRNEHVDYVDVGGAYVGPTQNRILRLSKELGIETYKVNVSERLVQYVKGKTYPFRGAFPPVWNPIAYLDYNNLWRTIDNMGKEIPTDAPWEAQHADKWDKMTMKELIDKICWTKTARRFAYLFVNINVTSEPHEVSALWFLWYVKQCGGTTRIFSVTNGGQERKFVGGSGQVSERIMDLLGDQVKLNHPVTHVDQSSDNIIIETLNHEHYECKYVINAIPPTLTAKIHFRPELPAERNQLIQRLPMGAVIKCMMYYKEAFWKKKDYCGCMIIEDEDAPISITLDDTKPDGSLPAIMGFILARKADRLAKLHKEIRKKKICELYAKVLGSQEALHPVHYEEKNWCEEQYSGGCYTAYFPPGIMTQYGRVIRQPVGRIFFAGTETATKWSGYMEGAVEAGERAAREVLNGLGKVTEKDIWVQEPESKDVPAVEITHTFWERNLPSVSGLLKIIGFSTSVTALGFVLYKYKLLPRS

[7] = target: T4, Amine oxidase [flavin-containing] B (Homo sapiens, UniProt P27338); assay: Inhibition of human recombinant MAO-B by multimode plate reader assay
T4 sequence (P27338 whole entry): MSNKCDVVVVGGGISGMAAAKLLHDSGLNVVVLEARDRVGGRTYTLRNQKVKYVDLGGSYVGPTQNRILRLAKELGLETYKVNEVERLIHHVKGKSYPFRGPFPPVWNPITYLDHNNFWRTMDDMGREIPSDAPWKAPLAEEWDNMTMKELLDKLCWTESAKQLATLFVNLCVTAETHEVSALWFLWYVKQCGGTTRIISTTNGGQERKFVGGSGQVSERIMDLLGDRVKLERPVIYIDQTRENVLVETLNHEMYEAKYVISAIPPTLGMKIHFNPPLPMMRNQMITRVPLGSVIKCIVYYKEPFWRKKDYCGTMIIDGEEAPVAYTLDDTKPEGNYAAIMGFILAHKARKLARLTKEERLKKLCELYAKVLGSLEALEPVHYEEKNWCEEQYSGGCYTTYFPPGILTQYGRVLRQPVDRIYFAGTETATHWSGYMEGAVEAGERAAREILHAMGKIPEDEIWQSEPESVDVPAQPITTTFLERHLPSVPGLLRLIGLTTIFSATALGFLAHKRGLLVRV

[8] = Antioxidant activity of compound assessed as trolox equivalent antioxidant capacity by ORAC-FL assay; type: functional
[9] = target: T1, Amyloid-beta precursor protein; assay: Inhibition of Cu2+ induced amyloid beta (1 to 42 residues) (unknown origin) aggregation at 25 uM by thioflavin-T fluorescence method relative to control
[10] = target: T1, Amyloid-beta precursor protein; assay: Inhibition of self-induced amyloid beta (1 to 42) (unknown origin) aggregation by T-fluorescence assay relative to control
Outline: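 IC50 by ThT fluorescence (excitation 446 nm, emission 490 nm). Computed only where inhibition of self-induced Aβ1-42 aggregation at 25 μM exceeded 90%. Triplicate; mean of three independent experiments.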

[11] = target: Acetylcholinesterase (Electrophorus electricus, UniProt O42275); assay: Inhibition of electric eel AChE using acetylthiocholine iodide as substrate by Ellman's method
Sequence of Acetylcholinesterase (Electrophorus electricus, UniProt O42275) (O42275 whole entry): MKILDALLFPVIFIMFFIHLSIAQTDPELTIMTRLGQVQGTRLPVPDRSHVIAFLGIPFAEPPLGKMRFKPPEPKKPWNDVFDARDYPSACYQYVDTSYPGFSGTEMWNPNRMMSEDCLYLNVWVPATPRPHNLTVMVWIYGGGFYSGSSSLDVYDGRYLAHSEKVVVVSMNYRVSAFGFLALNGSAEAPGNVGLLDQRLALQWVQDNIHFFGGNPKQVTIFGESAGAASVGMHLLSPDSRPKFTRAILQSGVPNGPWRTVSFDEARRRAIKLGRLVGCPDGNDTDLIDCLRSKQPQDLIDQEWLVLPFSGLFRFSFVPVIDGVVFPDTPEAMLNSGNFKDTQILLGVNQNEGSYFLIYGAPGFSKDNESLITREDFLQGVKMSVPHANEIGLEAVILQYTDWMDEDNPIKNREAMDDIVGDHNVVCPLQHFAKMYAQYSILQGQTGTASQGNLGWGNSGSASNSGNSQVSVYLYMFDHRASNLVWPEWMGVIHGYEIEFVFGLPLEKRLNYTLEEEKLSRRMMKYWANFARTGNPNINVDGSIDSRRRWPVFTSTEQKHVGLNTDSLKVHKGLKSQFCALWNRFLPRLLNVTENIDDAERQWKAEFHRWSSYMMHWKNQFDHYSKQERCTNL

[12] = target: T1, Amyloid-beta precursor protein; assay: Inhibition of self-induced amyloid beta (1 to 42) (unknown origin) aggregation at 25 uM by T-fluorescence assay relative to control
Outline: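 Self-induced Aβ1-42 aggregation measured by ThT fluorescence, excitation 446 nm and emission 490 nm. Compound and Aβ1-42 each at 25 μM. Run in triplicate. Values are mean of three independent experiments.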

T1 sequence (P05067 whole entry, the tested form may be a part): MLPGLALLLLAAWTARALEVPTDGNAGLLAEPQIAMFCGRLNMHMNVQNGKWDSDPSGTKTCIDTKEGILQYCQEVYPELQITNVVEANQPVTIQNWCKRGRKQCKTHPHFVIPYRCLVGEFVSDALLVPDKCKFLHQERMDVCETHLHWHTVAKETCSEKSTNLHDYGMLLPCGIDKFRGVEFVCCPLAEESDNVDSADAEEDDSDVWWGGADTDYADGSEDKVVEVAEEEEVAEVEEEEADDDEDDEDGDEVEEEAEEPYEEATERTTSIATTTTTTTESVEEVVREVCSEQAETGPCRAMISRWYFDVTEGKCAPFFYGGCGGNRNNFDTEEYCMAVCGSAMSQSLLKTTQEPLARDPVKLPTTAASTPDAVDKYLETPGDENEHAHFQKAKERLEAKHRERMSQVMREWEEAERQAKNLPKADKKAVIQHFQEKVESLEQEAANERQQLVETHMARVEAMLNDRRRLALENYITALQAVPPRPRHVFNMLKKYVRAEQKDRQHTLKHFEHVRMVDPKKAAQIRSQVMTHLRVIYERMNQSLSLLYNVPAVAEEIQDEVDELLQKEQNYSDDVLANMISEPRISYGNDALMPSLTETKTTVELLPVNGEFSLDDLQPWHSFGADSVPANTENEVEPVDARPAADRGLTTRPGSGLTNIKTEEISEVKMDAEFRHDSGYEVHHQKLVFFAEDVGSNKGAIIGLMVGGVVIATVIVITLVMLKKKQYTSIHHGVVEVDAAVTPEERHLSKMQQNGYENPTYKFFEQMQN
Sequence of Butyrylcholinesterase (Q9JKC1 whole entry): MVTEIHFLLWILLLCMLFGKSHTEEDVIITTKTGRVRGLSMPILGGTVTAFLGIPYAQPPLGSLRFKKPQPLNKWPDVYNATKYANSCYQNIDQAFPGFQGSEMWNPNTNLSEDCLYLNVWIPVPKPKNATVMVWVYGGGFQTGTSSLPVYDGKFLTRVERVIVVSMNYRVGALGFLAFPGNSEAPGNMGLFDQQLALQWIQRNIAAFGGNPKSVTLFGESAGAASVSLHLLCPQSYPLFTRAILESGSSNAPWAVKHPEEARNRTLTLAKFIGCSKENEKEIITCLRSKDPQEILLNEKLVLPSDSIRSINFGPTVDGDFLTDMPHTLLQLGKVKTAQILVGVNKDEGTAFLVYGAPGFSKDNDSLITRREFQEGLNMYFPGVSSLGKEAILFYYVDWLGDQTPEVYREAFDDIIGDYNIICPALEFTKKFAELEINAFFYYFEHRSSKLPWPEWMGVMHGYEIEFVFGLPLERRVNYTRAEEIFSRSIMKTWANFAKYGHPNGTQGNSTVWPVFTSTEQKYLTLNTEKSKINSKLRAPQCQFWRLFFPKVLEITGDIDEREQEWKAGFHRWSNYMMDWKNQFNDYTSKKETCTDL

SMILES	IC50 [1] [µM]	Activity [2] [%]	Activity [3] [%]	IC50 [4] [µM]	Selectivity Index [5]	IC50 [6] [µM]	IC50 [7] [µM]	Activity [8]	inhibition [9] [%]	IC50 ([10]; read-out: IC50) [µM]	IC50 [11] [µM]	inhibition [12] [%]	IC50 [10]
CCN(CCCOc1ccc(C(=O)/C=C/c2ccc(N(C)C)cc2)c(O)c1)Cc1ccc(N(C)C)cc1	> 500	73.7	77.6	2.47	4.2	57.5	13.7	1.3	95	1.32	6.21		
CCN(CCCCOc1ccc(C(=O)/C=C/c2ccc(N(C)C)cc2)c(O)c1)Cc1ccccc1	202	97.2	82.1	1.39	8.7	77.3	8.9	1.5	93.9	3.78	4.3		
CCN(CCCOc1ccc(C(=O)/C=C/c2ccc(N(C)C)cc2)c(O)c1)Cc1ccccc1N(C)C	339	96.6	89.5	0.21	7.4	23.6	3.2	2.1	94.8	1.27	1.59		
CCN(CCCCCCOc1ccc(C(=O)/C=C/c2ccc(N(C)C)cc2)c(O)c1)Cc1ccccc1	> 500	84.4	88.3	4	15	31.6	2.1	1.4	91	3.17	3.59		
CCN(CCCOc1ccc(C(=O)/C=C/c2ccccc2)c(O)c1)Cc1ccccc1N(C)C	> 500			0.31	84.4	67.8	0.8	1.3			2	23	
COc1ccc(C(=O)/C=C/c2ccc(N(C)C)cc2)c(O)c1	> 500			> 500	36.3	7.62	0.21	1.2			> 500	59.7	
CCN(CCCCOc1ccc(/C=C/C(=O)c2ccc(N(C)C)cc2O)cc1)Cc1ccccc1OC	> 500			0.71	2	9.2	4.6	1.6			1.63	70.1	
CN(C)c1ccc(/C=C/C(=O)c2ccc(N(C)C)cc2O)cc1	> 500			> 500	4	47.9	12.1	1.7			> 500	64.3	
COc1ccc(/C=C/C(=O)c2ccc(N(C)C)cc2O)cc1	> 500			> 500	3.2	42.5	13.3	1.5			> 500	36.1	
CCN(CCCCOc1ccc(/C=C/C(=O)c2ccc(N(C)C)cc2O)cc1)Cc1ccccc1N(C)C	> 500				2.9	12.3	4.3	1.5			3.02	75.8	
CCN(CCCOc1ccc(C(=O)/C=C/c2ccc(N(C)C)cc2)c(O)c1)Cc1ccccc1	> 500	97.5	73.8	1.44	6.3	82.6	13.1	1.6	91.9	1.68	5.06		
CCN(CCCCCCOc1ccc(C(=O)/C=C/c2ccc(N(C)C)cc2)c(O)c1)Cc1ccccc1N(C)C	422	87.9	83.4	0.31	18	37.8	2.1	2	96.5	1.03	2.44		
CCN(CCCCOc1ccc(C(=O)/C=C/c2ccc(N(C)C)cc2)c(O)c1)Cc1ccccc1OC	> 500	99.7	73	0.65	25	27.5	1.1	1.4	91.9	1.48	4.12		
COc1cc2c(cc1OC)C(=O)C(CC1CCN(Cc3ccccc3)CC1)C2 (configuration not stated) [DONEPEZIL]													Not Active
CCN(CCCCCCOc1ccc(C(=O)/C=C/c2ccc(N(C)C)cc2)c(O)c1)Cc1ccccc1OC	> 500	92.6	85.6	0.56	77.6	54.3	0.7	1.4	93.2	1.49	5.17		
CCN(CC)CCCOc1ccc(C(=O)/C=C/c2ccc(N(C)C)cc2)c(O)c1	> 500			2.25	11.5	47.1	4.1	1.2			1.35	64.1	
CCN(CCCCCCOc1ccc(C(=O)/C=C/c2ccc(N(C)C)cc2)c(O)c1)Cc1ccc(N(C)C)cc1	> 500	95	84.4	1.37	23.3	53.6	2.3	1.4	95.6	1.38	7.95		
CCN(CCCCOc1ccc(C(=O)/C=C/c2ccc(N(C)C)cc2)c(O)c1)Cc1ccc(N(C)C)cc1	68.9	91.6	78.8	1.35	7.2	17.2	2.4	1.5	91.7	2.1	1.96		
CCN(CCCOc1ccc(C(=O)/C=C/c2ccc(N(C)C)cc2)c(O)c1)Cc1ccccc1OC	> 500	98.1	74.8	0.63	2.4	26.3	10.8	1.5	95.2	3.56	5.3		

— ChEMBL document CHEMBL4813970, “Design, synthesis and evaluation of novel dimethylamino chalcone-O-alkylamines derivatives as potential multifunctional agents against Alzheimer's disease” (Eur J Med Chem, 2021)
